Results as given in ChEMBL document CHEMBL2384909, “Development of Novel Alkene Oxindole Derivatives As Orally Efficacious AMP-Activated Protein Kinase Activators” (ACS Med Chem Lett, 2013).
Active and inactive are the calls of the source. The calls are words filed in the database; no cut-off is given here.

Assays:
[1] = AUC (0 to infinity) in Wistar rat at 2 mg/kg, iv by LC-MS/MS analysis; format: ADME, organism-based; parameters: time infinity, dose 2 mg/kg, route intravenous; conditions: plasma
Cytochrome P450 2C9 = Cytochrome P450 2C9 (Homo sapiens, UniProt P11712); assay: Inhibition of CYP2C9 (unknown origin); format: ADME
Cytochrome P450 1A2 = target: T1, Cytochrome P450 1A2 (Homo sapiens, UniProt P05177); assay: Inhibition of CYP1A2 (unknown origin); format: ADME
T1 sequence (P05177 whole entry): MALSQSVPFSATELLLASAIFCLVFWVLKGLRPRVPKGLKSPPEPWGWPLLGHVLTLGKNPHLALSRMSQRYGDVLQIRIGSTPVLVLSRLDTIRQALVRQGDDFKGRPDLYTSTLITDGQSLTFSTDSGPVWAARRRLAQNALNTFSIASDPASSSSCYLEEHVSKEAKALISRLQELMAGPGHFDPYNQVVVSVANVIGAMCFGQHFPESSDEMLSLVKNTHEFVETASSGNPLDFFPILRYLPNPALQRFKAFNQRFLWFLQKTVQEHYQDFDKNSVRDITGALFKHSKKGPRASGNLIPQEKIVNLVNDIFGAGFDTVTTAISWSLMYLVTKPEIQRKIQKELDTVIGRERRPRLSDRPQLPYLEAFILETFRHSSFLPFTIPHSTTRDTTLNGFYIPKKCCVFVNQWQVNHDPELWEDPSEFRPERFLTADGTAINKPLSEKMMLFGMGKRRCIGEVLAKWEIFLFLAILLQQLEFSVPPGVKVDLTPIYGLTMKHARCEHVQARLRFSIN

Mus musculus [2] = assay: Upregulation of PGC1alpha gene expression in C57BL/6J mouse muscles at 15 to 150 mg/kg, po; format: functional, organism-based; conditions: Muscle tissue
Mus musculus [3] = assay: Upregulation of CPT2 gene expression in C57BL/6J mouse muscles at 15 to 150 mg/kg, po; format: functional, organism-based; conditions: Muscle tissue
[4] = AUC (0 to infinity) in Wistar rat at 10 mg/kg, po by LC-MS/MS analysis; format: ADME, organism-based; parameters: time infinity, dose 10 mg/kg, route oral; conditions: plasma
[5] = Terminal half life in Wistar rat at 2 mg/kg, iv by LC-MS/MS analysis; format: ADME, organism-based; parameters: dose 2 mg/kg, route intravenous; conditions: in vivo, read-out: beta t1/2 (converted)
[6] = Drug metabolism in mouse liver microsomes; format: ADME, Microsome
Mus musculus [7] = assay: Upregulation of PDK4 gene expression in C57BL/6J mouse muscles at 15 to 150 mg/kg, po; format: functional, organism-based; conditions: Muscle tissue
L6 [8] = assay: Activation of AMPK in rat L6 cells assessed as stimulation of glucose uptake after 15 mins; format: cell-based
Mus musculus [9] = assay: Antidiabetic activity in diet-induced obese C57BL/6J mouse assessed as reduction in plasma triglyceride at 50 mg/kg, po qd for 4 weeks (reference value: 0.62 +/- 0.02 mM); format: functional
L6 [10] = assay: Activation of AMPK alpha1 D159A/alpha2 K45R mutant in rat L6 cells assessed as stimulation of glucose uptake after 15 mins; format: cell-based
[11] = Half life in Wistar rat at 10 mg/kg, po by LC-MS/MS analysis; format: ADME, organism-based; parameters: dose 10 mg/kg, route oral; conditions: in vivo
[12] = target: Glycogen synthase kinase-3 beta (Homo sapiens) (UniProt P49841); assay: Activity at GSK3beta (unknown origin)
[13] = AUC (0 to 24 hrs) in Wistar rat at 10 mg/kg, po by LC-MS/MS analysis; format: ADME, organism-based; parameters: time < 24 hr, dose 10 mg/kg, route oral; conditions: plasma
Mus musculus [14] = assay: Upregulation of long chain acyl CoA dehydrogenase gene expression in C57BL/6J mouse muscles at 15 to 150 mg/kg, po; format: functional, organism-based; conditions: Muscle tissue
L6 [15] = assay: Induction of AMPK phosphorylation in rat L6 cells by Western blotting analysis; format: cell-based
Mus musculus [16] = assay: Antidiabetic activity in diet-induced obese C57BL/6J mouse assessed as reduction in plasma triglyceride at 150 mg/kg, po qd for 4 weeks (reference value: 0.62 +/- 0.02 mM); format: functional
Mus musculus [17] = assay: Antidiabetic activity in diet-induced obese C57BL/6J mouse assessed as increase in insulin tolerance at 15 to 150 mg/kg, po qd for 4 weeks by insulin tolerance test relative to control; format: functional, organism-based
AMPK alpha2/beta1/gamma1 = AMPK alpha2/beta1/gamma1 (Homo sapiens, UniProt P54619+P54646+Q9Y478); assay: Activation of recombinant AMPK alpha2beta1gamma1 (unknown origin) after 2 hrs by scintillation proximity assay; format: protein-complex assay
Outline: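 Activation of bacterially expressed AMPK α2β1γ1 was measured by scintillation proximity assay. Efficacy is expressed relative to AMP.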

[18] = target: Voltage-gated inwardly rectifying potassium channel KCNH2 (Homo sapiens, UniProt Q12809); assay: Inhibition of human ERG
Cytochrome P450 2C19 = Cytochrome P450 2C19 (Homo sapiens, UniProt P33261); assay: Inhibition of CYP2C19 (unknown origin); format: ADME
Mus musculus [19] = assay: Upregulation of FABP3 gene expression in C57BL/6J mouse muscles at 15 to 150 mg/kg, po; format: functional, organism-based; conditions: Muscle tissue
[20] = target: Maternal embryonic leucine zipper kinase (Homo sapiens) (UniProt Q14680); assay: Activity at MELK (unknown origin)
[21] = target: Serine/threonine-protein kinase MARK2 (Homo sapiens) (UniProt Q7KZI7); assay: Activity at MARK2 (unknown origin)
Mus musculus [22] = assay: Antidiabetic activity in diet-induced obese C57BL/6J mouse assessed as reduction in plasma triglyceride at 15 mg/kg, po qd for 4 weeks (reference value: 0.62 +/- 0.02 mM); format: functional
Mus musculus [23] = assay: Upregulation of COX5B gene expression in C57BL/6J mouse muscles at 15 to 150 mg/kg, po; format: functional, organism-based; conditions: Muscle tissue
Mus musculus [24] = assay: Antidiabetic activity in diet-induced obese C57BL/6J mouse assessed as decrease in AUC at 50 to 150 mg/kg, po qd for 4 weeks by glucose tolerance test relative to control; format: functional; parameters: scale not given: the % may be the effect or the level left; conditions: dose mg/kg 50-150
[25] = AUC (0 to 24 hrs) in Wistar rat at 2 mg/kg, iv by LC-MS/MS analysis; format: ADME, organism-based; parameters: time < 24 hr, dose 2 mg/kg, route intravenous; conditions: plasma
L6 [26] = assay: Induction of AMPK-mediated ACC phosphorylation in rat L6 cells by Western blotting analysis; format: cell-based
Mus musculus [27] = assay: Upregulation of medium chain acyl CoA dehydrogenase gene expression in C57BL/6J mouse muscles at 15 to 150 mg/kg, po; format: functional, organism-based; conditions: Muscle tissue
Mus musculus [28] = assay: Antidiabetic activity in diet-induced obese C57BL/6J mouse assessed as improved glucose tolerance at 50 to 150 mg/kg, po qd for 4 weeks by glucose tolerance test
Mus musculus [29] = assay: Upregulation of UCP2 gene expression in C57BL/6J mouse muscles at 15 to 150 mg/kg, po; format: functional, organism-based; conditions: Muscle tissue
Mus musculus [30] = assay: Upregulation of CPT1 gene expression in C57BL/6J mouse muscles at 15 to 150 mg/kg, po; format: functional, organism-based; conditions: Muscle tissue
[31] = target: AMPK alpha2/beta1/gamma1 (Homo sapiens) (UniProt P54646+P54619+Q9Y478); assay: Activation of recombinant AMPK alpha2beta1gamma1 (unknown origin) at 20 ug/mL after 2 hrs by scintillation proximity assay relative to AMP; format: protein-complex assay
Cytochrome P450 3A4 = Cytochrome P450 3A4 (Homo sapiens, UniProt P08684); assay: Inhibition of CYP3A4 (unknown origin); format: ADME
Chain of Cytochrome P450 3A4 (P08684 whole entry): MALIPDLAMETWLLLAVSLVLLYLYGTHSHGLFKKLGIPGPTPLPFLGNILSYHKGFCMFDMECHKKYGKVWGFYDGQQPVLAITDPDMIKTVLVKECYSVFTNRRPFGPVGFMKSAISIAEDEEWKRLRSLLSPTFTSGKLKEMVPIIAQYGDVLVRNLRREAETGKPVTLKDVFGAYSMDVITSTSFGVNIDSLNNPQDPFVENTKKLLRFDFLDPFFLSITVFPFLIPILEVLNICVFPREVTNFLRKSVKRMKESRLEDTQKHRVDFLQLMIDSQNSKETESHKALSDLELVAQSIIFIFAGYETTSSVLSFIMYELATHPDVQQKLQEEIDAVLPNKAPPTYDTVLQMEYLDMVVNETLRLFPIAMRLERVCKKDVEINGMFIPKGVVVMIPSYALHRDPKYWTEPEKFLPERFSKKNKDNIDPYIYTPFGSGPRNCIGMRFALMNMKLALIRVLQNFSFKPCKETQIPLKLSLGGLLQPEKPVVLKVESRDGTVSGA

Chain of AMPK alpha2/beta1/gamma1 (Homo sapiens) (P54619 whole entry partner): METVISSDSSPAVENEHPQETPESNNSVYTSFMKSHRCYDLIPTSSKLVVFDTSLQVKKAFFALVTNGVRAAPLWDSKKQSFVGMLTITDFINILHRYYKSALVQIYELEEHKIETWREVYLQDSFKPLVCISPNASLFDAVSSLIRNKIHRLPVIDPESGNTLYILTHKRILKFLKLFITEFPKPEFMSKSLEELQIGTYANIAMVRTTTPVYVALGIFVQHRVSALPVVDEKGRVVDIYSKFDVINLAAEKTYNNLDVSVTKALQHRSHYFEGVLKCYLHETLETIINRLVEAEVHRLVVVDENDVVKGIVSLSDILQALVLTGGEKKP
Chain of AMPK alpha2/beta1/gamma1 (Homo sapiens) (P54646 whole entry): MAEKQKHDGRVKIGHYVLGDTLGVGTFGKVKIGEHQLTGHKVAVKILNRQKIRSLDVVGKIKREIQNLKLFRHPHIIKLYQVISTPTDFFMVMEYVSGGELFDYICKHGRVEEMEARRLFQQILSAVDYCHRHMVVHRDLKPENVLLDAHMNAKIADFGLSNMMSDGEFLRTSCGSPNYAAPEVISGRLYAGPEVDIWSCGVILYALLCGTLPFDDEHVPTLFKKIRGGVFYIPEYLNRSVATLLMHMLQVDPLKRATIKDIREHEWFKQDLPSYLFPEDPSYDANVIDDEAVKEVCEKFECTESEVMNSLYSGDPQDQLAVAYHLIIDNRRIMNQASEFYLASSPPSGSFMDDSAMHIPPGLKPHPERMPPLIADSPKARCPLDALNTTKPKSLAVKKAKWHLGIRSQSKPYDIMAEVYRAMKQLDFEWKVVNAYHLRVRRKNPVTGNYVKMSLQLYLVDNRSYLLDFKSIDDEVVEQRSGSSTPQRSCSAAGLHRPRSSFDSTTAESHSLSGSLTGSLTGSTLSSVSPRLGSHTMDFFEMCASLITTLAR
Chain of AMPK alpha2/beta1/gamma1 (Homo sapiens) (Q9Y478 2-270 partner limits assumed): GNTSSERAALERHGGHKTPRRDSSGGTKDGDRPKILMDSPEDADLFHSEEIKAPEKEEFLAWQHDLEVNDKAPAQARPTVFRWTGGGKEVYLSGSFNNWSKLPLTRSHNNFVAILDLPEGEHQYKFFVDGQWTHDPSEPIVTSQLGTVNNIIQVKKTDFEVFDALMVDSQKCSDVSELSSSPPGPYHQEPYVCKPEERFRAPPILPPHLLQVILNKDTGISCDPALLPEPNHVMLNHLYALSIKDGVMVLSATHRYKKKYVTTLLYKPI
Chain of Cytochrome P450 2C19 (P33261 whole entry): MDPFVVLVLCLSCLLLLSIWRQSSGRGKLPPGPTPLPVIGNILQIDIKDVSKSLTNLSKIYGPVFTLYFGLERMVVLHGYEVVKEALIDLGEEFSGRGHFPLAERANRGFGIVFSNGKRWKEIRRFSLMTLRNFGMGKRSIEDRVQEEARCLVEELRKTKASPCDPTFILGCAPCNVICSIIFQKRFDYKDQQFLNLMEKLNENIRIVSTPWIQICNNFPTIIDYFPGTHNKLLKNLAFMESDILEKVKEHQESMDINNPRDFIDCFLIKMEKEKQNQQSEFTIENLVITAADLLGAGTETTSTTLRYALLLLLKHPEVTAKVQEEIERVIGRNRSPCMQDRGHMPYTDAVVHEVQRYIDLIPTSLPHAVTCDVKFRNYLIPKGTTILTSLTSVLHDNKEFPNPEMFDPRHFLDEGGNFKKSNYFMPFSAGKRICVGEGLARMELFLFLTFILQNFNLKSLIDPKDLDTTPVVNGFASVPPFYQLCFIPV
Chain of Glycogen synthase kinase-3 beta (Homo sapiens) (P49841 whole entry, looked up): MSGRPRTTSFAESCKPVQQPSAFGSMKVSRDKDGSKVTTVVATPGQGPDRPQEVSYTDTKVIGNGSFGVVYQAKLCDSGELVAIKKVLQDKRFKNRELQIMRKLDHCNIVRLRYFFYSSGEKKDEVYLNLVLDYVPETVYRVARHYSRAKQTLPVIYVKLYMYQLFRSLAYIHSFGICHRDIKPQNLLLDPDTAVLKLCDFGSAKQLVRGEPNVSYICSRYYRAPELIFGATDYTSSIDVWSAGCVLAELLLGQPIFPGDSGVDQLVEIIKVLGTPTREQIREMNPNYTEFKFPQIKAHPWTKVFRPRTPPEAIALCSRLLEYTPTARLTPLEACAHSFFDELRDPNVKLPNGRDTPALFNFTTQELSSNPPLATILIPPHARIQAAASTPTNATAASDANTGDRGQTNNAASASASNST
Chain of Voltage-gated inwardly rectifying potassium channel KCNH2 (Q12809 whole entry): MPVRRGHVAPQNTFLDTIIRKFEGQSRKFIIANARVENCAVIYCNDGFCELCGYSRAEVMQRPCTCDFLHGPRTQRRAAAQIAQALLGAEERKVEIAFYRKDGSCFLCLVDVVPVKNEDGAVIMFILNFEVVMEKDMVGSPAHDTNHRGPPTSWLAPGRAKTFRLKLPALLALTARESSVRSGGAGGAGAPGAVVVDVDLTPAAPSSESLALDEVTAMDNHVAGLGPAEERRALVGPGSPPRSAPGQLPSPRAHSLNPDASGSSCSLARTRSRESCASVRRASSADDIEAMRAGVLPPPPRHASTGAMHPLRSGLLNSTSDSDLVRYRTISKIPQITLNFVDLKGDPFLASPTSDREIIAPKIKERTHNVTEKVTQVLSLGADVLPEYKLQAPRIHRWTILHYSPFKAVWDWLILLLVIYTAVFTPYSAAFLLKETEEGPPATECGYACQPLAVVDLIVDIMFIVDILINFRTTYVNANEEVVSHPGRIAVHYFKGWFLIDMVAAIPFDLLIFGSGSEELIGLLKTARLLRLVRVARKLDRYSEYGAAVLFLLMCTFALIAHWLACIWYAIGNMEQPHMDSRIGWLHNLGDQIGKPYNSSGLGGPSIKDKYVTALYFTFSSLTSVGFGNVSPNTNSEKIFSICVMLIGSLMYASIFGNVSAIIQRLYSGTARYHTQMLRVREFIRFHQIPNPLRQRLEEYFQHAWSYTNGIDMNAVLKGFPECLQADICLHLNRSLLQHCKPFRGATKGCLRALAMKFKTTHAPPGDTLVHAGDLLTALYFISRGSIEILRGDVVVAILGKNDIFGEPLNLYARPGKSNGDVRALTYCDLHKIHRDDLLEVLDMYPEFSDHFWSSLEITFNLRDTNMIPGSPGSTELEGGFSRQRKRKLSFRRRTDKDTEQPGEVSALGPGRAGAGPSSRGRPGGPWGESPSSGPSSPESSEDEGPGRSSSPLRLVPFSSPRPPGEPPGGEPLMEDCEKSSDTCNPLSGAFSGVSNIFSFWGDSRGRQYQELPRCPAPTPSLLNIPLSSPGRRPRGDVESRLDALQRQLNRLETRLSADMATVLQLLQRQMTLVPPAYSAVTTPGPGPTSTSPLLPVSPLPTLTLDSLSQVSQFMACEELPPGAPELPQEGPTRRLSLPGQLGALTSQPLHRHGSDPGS
Chain of Serine/threonine-protein kinase MARK2 (Homo sapiens) (Q7KZI7 whole entry): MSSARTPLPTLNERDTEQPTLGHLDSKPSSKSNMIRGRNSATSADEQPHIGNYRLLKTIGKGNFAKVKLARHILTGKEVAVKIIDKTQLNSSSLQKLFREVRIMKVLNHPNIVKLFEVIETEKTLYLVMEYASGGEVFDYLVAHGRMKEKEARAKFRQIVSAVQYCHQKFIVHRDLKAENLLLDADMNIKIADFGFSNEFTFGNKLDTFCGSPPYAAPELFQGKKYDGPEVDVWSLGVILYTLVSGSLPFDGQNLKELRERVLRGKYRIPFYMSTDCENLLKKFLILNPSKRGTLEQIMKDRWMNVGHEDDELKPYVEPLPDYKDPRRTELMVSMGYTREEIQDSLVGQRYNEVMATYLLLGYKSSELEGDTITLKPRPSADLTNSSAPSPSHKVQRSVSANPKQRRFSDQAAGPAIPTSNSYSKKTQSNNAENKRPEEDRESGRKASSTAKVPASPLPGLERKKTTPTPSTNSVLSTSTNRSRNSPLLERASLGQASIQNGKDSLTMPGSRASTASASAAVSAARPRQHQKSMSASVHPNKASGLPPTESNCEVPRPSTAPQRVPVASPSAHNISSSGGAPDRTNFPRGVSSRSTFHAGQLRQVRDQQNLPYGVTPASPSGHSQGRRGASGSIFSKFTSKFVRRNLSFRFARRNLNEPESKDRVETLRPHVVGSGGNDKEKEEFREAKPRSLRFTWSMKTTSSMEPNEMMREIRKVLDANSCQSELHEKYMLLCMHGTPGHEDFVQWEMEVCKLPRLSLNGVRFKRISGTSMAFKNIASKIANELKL
Chain of AMPK alpha2/beta1/gamma1 (P54646 whole entry): as the sequence (P54646 whole entry) above
Chain of AMPK alpha2/beta1/gamma1 (P54619 whole entry): as the sequence (P54619 whole entry partner) above
Chain of AMPK alpha2/beta1/gamma1 (Q9Y478 whole entry): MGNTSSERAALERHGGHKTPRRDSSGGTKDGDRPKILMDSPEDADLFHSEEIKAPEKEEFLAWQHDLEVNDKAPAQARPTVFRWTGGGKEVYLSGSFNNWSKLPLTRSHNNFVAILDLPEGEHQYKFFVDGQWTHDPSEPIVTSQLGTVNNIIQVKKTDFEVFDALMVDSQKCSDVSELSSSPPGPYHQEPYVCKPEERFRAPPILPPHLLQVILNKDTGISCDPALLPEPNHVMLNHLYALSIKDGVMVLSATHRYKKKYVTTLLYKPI

AUC(0-inf) [1]: 17.5 µg·h/mL
inhibition (INH) (Cytochrome P450 2C9): Not Active
inhibition (INH) (Cytochrome P450 1A2): Not Active
AUC(0-inf) [4]: 29.5 µg·h/mL
half-life [5]: 3.94 h
Drug metabolism [6]: Not Active
half-life [11]: 4 h
Activity [12]: inactive
AUC(0-t) at 24 h [13]: 28.9 µg·h/mL
EC50 (AMPK alpha2/beta1/gamma1): 1.2 µM
inhibition (INH) (Cytochrome P450 2C19): Not Active
Activity [20]: inactive
Activity [21]: inactive
AUC(0-t) at 24 h [25]: 17.3 µg·h/mL
Efficacy [31]: 110%
inhibition (INH) (Cytochrome P450 3A4): Not Active
SMILES: O=C(O)c1cccc(CN2C(=O)/C(=C(\c3ccccc3)c3ccc(Cl)cc3)c3ccccc32)c1
Activity (Mus musculus [2]): Active
Activity (Mus musculus [3]): Active
Activity (Mus musculus [7]): Active
Activity (L6 [8]): Dose-dependent effect
Activity (Mus musculus [9]): 0.52 mM
Activity (L6 [10]): inactive
Activity (Mus musculus [14]): Active
Activity (L6 [15]): Dose-dependent effect
Activity (Mus musculus [16]): 0.54 mM
Activity (Mus musculus [17]): Active
IC50 [18]: > 20 µM
Activity (Mus musculus [19]): Active
Activity (Mus musculus [22]): 0.52 mM
Activity (Mus musculus [23]): Active
Activity (Mus musculus [24]): 30%
Activity (L6 [26]): Dose-dependent effect
Activity (Mus musculus [27]): Active
Activity (Mus musculus [28]): Active
Activity (Mus musculus [29]): Active
Activity (Mus musculus [30]): Active
